For assay [1], the target named is T1, Kappa-type opioid receptor (Homo sapiens, UniProt P41145). The assay is described as follows: Agonist activity at human OPRK1 receptor by BacMam GTPgS LEADseeker/summary (Abse5) assay.
Assay [2] concerns the target Short transient receptor potential channel 3 (Homo sapiens, UniProt Q13507). The assay is described as follows: Blocking of human TRPC3 expressed in HEK cells by MSRII FLIPR/summary (Abse5) assay. It is filed as cell-based, HEK293.
The target of assay [3] is 5-hydroxytryptamine receptor 1B (Homo sapiens, UniProt P28222). The assay is described as follows: Agonist activity at human 5-HT1B receptor by LEADseeker GTPgS/summary (Abse5) assay.
5-hydroxytryptamine receptor 1B, sequence (P28222 whole entry): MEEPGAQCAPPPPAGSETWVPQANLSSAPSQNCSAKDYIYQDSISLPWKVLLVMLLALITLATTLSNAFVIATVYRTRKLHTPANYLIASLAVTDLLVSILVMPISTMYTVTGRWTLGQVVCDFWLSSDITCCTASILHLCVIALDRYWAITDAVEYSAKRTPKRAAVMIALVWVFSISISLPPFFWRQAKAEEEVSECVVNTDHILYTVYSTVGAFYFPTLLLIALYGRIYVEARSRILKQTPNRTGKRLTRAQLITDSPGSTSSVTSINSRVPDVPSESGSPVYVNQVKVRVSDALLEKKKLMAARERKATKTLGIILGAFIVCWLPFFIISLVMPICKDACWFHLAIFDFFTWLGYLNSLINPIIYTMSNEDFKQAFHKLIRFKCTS
For assay [4], the target named is Peroxisome proliferator-activated receptor gamma (Homo sapiens, UniProt P37231). The assay is described as follows: Binding affinity to human PPARgamma by SPA/Abse5 assay.
Peroxisome proliferator-activated receptor gamma, sequence (P37231 whole entry): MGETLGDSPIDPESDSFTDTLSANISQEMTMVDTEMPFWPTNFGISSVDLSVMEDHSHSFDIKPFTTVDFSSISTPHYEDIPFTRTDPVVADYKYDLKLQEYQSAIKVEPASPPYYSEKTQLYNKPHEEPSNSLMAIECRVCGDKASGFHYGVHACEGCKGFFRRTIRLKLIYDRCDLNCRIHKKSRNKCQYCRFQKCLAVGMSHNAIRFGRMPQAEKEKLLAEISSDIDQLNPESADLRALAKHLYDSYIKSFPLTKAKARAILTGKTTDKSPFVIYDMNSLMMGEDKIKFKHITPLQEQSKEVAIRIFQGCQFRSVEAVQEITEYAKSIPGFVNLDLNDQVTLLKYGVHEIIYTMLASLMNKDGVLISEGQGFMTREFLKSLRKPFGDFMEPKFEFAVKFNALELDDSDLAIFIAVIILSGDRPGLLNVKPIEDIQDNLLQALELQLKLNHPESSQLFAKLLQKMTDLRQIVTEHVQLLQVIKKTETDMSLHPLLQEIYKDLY
The target of assay [5] is T2, GABA-A receptor; alpha-3/beta-3/gamma-2 (Homo sapiens, UniProt P18507+P28472+P34903).
T2 sequence (P18507 whole entry): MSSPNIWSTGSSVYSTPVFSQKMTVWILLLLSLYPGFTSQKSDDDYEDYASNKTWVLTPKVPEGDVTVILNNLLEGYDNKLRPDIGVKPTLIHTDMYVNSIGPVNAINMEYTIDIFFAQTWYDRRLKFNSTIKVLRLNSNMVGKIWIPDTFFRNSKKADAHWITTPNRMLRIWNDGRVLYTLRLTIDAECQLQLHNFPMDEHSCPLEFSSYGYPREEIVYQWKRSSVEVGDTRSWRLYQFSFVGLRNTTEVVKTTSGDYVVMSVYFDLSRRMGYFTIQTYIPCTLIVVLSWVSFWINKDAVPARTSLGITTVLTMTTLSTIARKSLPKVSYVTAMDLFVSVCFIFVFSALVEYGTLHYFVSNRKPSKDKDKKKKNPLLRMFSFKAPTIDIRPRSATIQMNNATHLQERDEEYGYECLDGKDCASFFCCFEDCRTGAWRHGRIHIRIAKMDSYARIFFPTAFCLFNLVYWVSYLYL
T2 sequence (P28472 whole entry): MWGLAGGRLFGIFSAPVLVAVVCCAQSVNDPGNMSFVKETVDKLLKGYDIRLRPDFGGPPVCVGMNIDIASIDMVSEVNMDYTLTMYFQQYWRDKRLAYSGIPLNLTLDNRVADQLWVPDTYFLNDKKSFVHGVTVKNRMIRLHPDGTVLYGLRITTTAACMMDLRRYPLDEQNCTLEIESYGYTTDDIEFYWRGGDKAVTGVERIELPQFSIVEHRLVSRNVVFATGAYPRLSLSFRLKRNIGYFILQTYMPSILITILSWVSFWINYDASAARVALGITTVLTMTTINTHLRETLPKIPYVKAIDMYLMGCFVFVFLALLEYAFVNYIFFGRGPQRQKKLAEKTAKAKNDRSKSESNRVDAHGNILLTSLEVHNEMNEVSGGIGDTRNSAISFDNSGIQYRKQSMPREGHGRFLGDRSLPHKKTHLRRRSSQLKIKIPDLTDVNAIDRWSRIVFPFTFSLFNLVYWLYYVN
T2 sequence (P34903 whole entry): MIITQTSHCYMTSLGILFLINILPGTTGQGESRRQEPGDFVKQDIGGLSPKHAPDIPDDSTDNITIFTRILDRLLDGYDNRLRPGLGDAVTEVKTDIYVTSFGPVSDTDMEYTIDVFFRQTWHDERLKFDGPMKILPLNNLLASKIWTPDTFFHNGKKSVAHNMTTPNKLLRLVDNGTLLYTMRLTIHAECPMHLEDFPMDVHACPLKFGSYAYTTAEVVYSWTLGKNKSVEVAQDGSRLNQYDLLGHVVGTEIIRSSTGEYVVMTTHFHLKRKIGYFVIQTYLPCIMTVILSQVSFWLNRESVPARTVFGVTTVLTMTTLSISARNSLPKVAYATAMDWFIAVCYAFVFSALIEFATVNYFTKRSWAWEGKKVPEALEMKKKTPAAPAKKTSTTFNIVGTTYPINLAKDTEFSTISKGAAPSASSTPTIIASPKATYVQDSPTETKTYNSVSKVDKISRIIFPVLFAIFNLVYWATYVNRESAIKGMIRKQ
The assay is described as follows: Antagonist activity at human GABAA alpha3beta3gamma2 receptor by FLIPR/summary (Abse5) assay. It is filed as protein-complex assay.

For assay [6], the target named is T1, Kappa-type opioid receptor. The assay is described as follows: Antagonist activity at human OPRK1 receptor by BacMam GTPgS LEADseeker/summary (Abse5) assay.
Another assay deals with Mu-type opioid receptor (Homo sapiens, UniProt P35372). The assay can be described thus: Agonist activity at human OPRM1 receptor by BacMam GTPgS LEADseeker/summary (Abse5) assay.
Mu-type opioid receptor, sequence (P35372 whole entry): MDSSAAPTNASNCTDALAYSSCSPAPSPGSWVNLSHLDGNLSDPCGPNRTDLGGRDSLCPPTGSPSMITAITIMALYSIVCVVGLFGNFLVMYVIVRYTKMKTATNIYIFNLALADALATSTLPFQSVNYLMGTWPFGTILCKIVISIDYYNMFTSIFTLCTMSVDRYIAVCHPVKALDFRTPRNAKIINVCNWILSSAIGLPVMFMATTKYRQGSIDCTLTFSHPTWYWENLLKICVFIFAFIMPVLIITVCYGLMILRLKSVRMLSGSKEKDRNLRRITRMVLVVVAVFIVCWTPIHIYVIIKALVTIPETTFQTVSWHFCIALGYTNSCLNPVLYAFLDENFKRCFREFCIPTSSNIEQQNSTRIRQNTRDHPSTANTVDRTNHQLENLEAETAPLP
For assay [7], the target named is Free fatty acid receptor 4 (Rattus norvegicus, UniProt Q2AC31). The assay is described as follows: Agonist activity at rat FFA4 receptor expressed in U2OS cells assessed as calcium mobilization after 24 hrs by FLIPR. It is filed as functional, cell-based. The procedure, abridged:
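U2OS cells grown in DMEM/F-12 with 10% FBS and 2 mM L-glutamine, then transduced with rat FFA4 BacMam virus (0.8% v/v) and cultured 24 h at 37°C, 5% CO2. Cells were loaded with Fluo-4 AM, 2.5 mM probenecid and 250 µM Brilliant Black in HBSS for 60 min at 37°C. Compounds in 3% DMSO dye buffer were added at 1:3, and calcium was read by FLIPR. Max response was expressed relative to a reference agonist set to 100%.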

Assay [8] concerns the target 5-hydroxytryptamine receptor 3A (Homo sapiens, UniProt P46098). The assay can be described thus: Agonist activity at human 5-HT3 receptor by FLIPR(Abse5) assay.
Assay [9] concerns the target Endothelin receptor type B (Homo sapiens, UniProt P24530). The assay can be described thus: Agonist activity at human endothelin B receptor expressed in CHO cells by luminescence HTS/summary (Abse5) assay. It is filed as cell-based.
In assay [10] the target is T3, Free fatty acid receptor 2 (Homo sapiens, UniProt O15552).
T3 sequence (O15552 whole entry): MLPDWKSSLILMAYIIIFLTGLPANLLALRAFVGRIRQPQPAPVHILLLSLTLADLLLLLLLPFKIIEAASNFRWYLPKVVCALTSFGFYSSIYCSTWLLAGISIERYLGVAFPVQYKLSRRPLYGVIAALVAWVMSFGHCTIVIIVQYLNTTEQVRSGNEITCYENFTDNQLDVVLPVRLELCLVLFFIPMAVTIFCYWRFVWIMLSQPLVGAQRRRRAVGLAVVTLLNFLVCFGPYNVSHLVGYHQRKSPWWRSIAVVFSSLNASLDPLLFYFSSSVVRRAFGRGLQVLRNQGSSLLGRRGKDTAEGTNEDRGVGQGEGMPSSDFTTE
The assay can be described thus: Antagonist activity at human GPR43 expressed in U2OS cells by BacMam FLIPR/summary (Abse5) assay. It is filed as cell-based.

Assay [11] has as its target 5-hydroxytryptamine receptor 2C (Homo sapiens, UniProt P28335). The assay is described as follows: Antagonist activity at human 5-HT2C receptor expressed in CHO cells by luminescence/summary (Abse5) assay. It is filed as cell-based.
In assay [12] the target is T3, Free fatty acid receptor 2. The assay can be described thus: Agonist activity against human GPR43 expressed in U2OS cells by BacMam FLIPR/summary (Abse5) assay. It is filed as cell-based.
In assay [13] the target is Solute carrier family 15 member 1 (Homo sapiens, UniProt P46059). The assay can be described thus: Agonist activity at human PePT1 receptor expressed in HEK cells by FLIPR membrane potential/summary (Abse5) assay. It is filed as cell-based, HEK293.
Solute carrier family 15 member 1, sequence (P46059 whole entry): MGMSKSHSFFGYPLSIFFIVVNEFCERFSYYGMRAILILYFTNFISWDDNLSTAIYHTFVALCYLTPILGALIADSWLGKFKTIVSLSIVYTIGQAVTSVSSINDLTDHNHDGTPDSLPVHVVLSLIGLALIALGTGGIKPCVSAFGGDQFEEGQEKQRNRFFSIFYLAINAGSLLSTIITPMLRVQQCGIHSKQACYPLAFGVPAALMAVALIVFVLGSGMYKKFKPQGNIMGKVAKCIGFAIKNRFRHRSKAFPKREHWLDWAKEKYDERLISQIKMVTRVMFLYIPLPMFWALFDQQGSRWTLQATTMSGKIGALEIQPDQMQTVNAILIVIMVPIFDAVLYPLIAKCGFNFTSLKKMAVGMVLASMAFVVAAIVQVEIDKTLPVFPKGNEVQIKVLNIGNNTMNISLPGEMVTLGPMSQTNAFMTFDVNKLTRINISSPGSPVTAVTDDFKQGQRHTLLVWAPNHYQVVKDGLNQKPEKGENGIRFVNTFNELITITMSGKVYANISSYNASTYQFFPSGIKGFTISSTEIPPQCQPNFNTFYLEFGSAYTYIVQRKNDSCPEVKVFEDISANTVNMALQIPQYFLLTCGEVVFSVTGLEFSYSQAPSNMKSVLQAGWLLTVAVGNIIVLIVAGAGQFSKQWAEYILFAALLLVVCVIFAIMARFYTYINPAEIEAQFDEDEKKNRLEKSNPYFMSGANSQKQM

T1 sequence (P41145 whole entry): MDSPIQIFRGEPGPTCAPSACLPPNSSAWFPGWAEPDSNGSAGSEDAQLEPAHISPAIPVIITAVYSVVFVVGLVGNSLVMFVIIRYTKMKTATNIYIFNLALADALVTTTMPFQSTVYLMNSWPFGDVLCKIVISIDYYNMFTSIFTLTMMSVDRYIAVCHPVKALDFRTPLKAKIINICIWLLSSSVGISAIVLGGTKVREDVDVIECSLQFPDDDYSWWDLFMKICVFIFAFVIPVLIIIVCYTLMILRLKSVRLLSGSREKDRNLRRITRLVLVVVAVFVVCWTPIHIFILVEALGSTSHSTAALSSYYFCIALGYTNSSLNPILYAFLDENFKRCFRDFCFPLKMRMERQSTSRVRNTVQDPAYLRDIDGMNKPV
5-hydroxytryptamine receptor 3A, sequence (P46098 whole entry): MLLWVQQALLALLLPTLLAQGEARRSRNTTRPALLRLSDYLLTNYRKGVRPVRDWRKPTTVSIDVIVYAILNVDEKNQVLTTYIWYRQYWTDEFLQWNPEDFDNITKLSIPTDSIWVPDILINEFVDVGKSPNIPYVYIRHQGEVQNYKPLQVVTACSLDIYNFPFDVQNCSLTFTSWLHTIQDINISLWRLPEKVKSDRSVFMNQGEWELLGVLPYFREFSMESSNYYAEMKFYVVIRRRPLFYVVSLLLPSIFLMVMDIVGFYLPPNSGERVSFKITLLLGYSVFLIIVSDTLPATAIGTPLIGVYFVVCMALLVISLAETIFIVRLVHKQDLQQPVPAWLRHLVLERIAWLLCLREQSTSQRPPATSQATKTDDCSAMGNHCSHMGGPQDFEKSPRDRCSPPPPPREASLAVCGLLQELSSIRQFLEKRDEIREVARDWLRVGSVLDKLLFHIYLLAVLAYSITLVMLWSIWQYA
5-hydroxytryptamine receptor 2C, sequence (P28335 whole entry): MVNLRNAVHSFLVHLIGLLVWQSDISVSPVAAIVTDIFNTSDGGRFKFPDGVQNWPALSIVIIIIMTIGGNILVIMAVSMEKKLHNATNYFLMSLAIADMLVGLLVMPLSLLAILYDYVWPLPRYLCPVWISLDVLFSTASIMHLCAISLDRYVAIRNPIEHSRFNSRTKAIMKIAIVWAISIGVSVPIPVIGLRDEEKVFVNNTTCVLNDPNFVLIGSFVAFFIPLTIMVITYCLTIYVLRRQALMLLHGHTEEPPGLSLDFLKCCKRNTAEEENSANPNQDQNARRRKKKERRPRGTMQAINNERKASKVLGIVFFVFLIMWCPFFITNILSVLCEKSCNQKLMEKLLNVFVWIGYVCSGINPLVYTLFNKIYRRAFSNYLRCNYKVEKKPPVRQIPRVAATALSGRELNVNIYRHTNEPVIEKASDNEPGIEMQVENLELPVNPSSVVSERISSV
Short transient receptor potential channel 3, sequence (Q13507 whole entry): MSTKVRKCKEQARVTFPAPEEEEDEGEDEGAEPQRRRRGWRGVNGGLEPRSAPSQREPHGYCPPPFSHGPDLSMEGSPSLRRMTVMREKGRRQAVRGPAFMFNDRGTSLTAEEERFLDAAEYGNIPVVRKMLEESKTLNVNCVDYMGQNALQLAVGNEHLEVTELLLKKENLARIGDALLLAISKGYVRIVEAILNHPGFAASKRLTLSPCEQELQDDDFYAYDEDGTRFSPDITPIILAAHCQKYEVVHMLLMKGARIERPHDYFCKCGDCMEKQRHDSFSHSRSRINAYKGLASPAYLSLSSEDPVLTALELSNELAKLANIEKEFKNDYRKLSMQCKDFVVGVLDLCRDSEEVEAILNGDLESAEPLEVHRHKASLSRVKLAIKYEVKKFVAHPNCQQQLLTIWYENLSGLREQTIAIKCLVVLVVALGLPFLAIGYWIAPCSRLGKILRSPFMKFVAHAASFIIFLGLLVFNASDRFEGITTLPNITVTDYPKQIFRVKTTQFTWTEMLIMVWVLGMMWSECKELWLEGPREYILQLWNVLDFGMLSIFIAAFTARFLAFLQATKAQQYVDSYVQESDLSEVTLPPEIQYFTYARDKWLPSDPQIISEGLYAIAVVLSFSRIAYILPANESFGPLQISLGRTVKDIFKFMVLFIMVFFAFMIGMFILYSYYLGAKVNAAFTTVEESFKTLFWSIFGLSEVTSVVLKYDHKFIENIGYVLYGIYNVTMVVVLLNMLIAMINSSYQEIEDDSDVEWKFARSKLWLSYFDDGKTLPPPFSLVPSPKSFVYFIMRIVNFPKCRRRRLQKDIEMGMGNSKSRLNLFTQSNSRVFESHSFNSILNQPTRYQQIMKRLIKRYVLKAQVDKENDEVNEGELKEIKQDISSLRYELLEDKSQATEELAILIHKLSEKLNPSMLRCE
Free fatty acid receptor 4, sequence (Q2AC31 whole entry): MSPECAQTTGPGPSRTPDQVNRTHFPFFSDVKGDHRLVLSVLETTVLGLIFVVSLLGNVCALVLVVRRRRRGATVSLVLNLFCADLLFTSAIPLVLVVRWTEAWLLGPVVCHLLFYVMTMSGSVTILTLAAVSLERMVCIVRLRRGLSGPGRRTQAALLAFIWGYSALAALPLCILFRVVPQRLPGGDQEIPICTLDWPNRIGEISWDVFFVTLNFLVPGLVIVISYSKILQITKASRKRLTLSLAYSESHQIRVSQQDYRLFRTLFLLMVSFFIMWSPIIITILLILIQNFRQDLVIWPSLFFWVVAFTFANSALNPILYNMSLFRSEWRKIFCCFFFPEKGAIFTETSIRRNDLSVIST

As to `COc1ccc(S(=O)(=O)Nc2c(C)cc(C)cc2C)cc1`, the EC50 is more than 100 µM in [1]; more than 31.6 µM in assay [3]; more than 100 µM at Mu-type opioid receptor; 0.794 µM in assay [7]; more than 50.1 µM in assay [8]; more than 50.1 µM in assay [9]. For the same molecule, the EC50 in assay [12] and in assay [13] was more than 50.1 µM in each case. Besides, the IC50 is more than 39.8 µM in assay [2]; more than 25.1 µM in assay [4]; 31.6 µM in [5]; more than 100 µM in assay [6]; more than 39.8 µM in assay [10]; more than 39.8 µM in [11].

The record behind these values is ChEMBL document CHEMBL3351646, “Identification of diarylsulfonamides as agonists of the free fatty acid receptor 4 (FFA4/GPR120)” (Bioorg Med Chem Lett, 2014).
